{"data": "Published values collected from several papers", "target": "Myotonin-protein kinase (DMPK, Homo sapiens, UniProt Q09013)", "Sequence (Q09013 1-629, as in one of the studies)": "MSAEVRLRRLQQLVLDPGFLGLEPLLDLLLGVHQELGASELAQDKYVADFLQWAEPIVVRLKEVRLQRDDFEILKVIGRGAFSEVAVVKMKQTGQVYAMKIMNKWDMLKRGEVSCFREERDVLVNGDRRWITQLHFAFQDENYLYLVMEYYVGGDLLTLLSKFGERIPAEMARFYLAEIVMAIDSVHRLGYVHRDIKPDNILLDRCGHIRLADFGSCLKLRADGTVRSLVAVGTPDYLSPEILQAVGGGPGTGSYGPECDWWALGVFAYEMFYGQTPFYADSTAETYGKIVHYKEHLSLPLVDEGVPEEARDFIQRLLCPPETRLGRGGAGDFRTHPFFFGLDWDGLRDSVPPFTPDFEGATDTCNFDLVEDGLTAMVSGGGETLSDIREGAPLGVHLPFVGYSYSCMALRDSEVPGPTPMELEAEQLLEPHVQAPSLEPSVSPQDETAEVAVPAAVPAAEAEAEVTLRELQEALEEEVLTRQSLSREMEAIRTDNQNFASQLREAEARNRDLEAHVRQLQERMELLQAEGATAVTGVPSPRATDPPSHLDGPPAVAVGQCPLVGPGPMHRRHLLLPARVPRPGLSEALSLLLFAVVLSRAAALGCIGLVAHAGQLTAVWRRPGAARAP", "note": "Protocols differ between the studies behind these lines."}
{"Compound": "COc1ccc2oc(-c3ccc4nc(N)oc4c3)c/c(=N\\c3ccccc3NC(=O)CCN)c2c1", "assay": "binding", "conditions": "1 µM", "measurement": "remaining binding", "result": "102%"}
{"Compound": "CCCCC(=O)Nc1ccc(-c2ccc3ncn(CCC)c(=O)c3c2)cn1", "assay": "binding, competition with immobilised ligand", "conditions": "0.5 µM", "measurement": "remaining binding", "result": "83%"}
{"Compound": "C1=C/COCc2cc(ccc2OCCN2CCCC2)Nc2nccc(n2)-c2cccc(c2)COC/1", "assay": "binding", "conditions": "0.1 µM", "measurement": "remaining binding", "result": "100%"}
{"Compound": "C=CC(=O)N1CCC([C@@H]2CCNc3c(C(N)=O)c(-c4ccc(Oc5ccccc5)cc4)nn32)CC1", "assay": "enzyme activity, inhibitor", "conditions": "1 µM", "measurement": "inhibition", "result": "10%"}
{"Compound": "Cc1ccc(NC(=O)c2ccnc(C(F)(F)F)c2)cc1-c1cc(OCCO)nc(N2CCOCC2)c1", "assay": "binding, competition with immobilised ligand", "conditions": "1 µM", "measurement": "remaining binding", "result": "100%"}
{"Compound": "CC(C)S(=O)(=O)c1ccc2nccc(Nc3ccc4sc(C5CCCC5)nc4c3)c2c1", "assay": "enzyme activity, inhibitor", "conditions": "1 µM", "measurement": "activity vs control", "result": "80%"}
{"Compound": "COc1ccc2[nH]c3c4[nH]c5ccc(OC)cc5c4c4c(c3c2c1)C(=O)NC4=O", "assay": "binding, competition with immobilised ligand", "conditions": "1 µM", "measurement": "remaining binding", "result": "56%"}
{"Compound": "C=CC(=O)N1CCC[C@@H](n2nc(-c3ccc(Oc4ccccc4)cc3)c3c(N)ncnc32)C1", "assay": "enzyme activity, inhibitor", "conditions": "1 µM", "measurement": "inhibition", "result": "1%"}
